Experimental data pooled from the literature.
Compare with care: the assays were run in different laboratories.
BCHE: Cholinesterase (BCHE, Equus caballus, UniProt P81908)
Sterol carrier protein 2: Sterol carrier protein 2 (Aedes aegypti, UniProt Q86PR3)
DRD1: D(1A) dopamine receptor (DRD1, Homo sapiens, UniProt P21728)

| Compound | target | assay | conditions | quantity | value |
| --- | --- | --- | --- | --- | --- |
| O=S(=O)(O)c1ccc(-c2c3nc(c(-c4ccc(S(=O)(=O)O)cc4)c4ccc([nH]4)c(-c4ccc(S(=O)(=O)O)cc4)c4nc(c(-c5ccc(S(=O)(=O)O)cc5)c5ccc2[nH]5)C=C4)C=C3)cc1 | Galectin-7 (LGALS7, Homo sapiens, UniProt P47929) | binding |  | Kd | 9.5 µM |
| CNc1nc(C#Cc2ccc(Cl)s2)nc2c1ncn2[C@@H]1O[C@H](C(=O)OC)[C@@H](O)[C@H]1O | Sodium-dependent serotonin transporter (SLC6A4, Homo sapiens, UniProt P31645) | ligand displacement, radioligand | cell membranes | Ki | > 10 µM |
| O=c1c(O)c(-c2ccc(O[C@@H]3O[C@H](CO)[C@@H](O)[C@H](O)[C@H]3O)c(O)c2)oc2cc(O)cc(O)c12 | BCHE | enzyme activity, inhibitor |  | Ki | 0.0281 µM |
| C[C@H]1c2c[nH]c3cccc(c23)S[C@H]1C(=O)O | trpS (Geobacillus stearothermophilus, UniProt P00953) | binding, ITC |  | Kd | 3.1 µM |
| CC=C1[C@H]2C=C(C)C[C@]1(N(C)C)c1ccc(OC)nc1C2 | BCHE | enzyme activity, inhibitor, Ellman |  | IC50 | 1350 µM |
| O=c1c(O)c(-c2ccc(O)c(O)c2)oc2cc(O)cc(O)c12 | Sterol carrier protein 2 | ligand displacement |  | EC50 | 18.4 µM |
| CC(CCc1ccc(O)cc1)NCCc1ccc(O)c(O)c1 (stereo not drawn) | DRD1 | cAMP, agonist, TR-FRET |  | EC50 | 13 µM |
| CC=C1[C@H]2C=C(C)C[C@]1(N(C)C)c1ccc(=O)[nH]c1C2 | BCHE | enzyme activity, inhibitor, Ellman |  | IC50 | 224 µM |
| N[C@H]1C[C@@H](CO)[C@H](c2ccc(-c3cc(C(=O)O)cc4cc(-c5ccc(C(F)(F)F)cc5)ccc34)cc2)C1 | DRD1 | cell-free assay, radioligand |  | Ki | 1.4 to 2.2 µM |
| COc1cc(/C=C2\CCC/C(=C\c3cc(OC)c(OC)c(OC)c3)C2=O)cc(OC)c1OC | Sterol carrier protein 2 | ligand displacement, fluorescence |  | EC50 | 12.1 µM |
| CNC[C@H](O)c1cccc(O)c1 | DRD1 | cAMP, agonist, TR-FRET |  | EC50 | 2.8 µM |
| CN(C)C(=O)COC(=O)c1cc(-c2ccc([C@H]3C[C@H]4C[C@@H]3CN4)cc2)c2ccc(-c3ccc(C(F)(F)F)cc3)cc2c1 | DRD1 | cell-free assay, radioligand |  | Ki | 1.4 to 2.2 µM |
